Columns and labels:
Hexokinase-4 [1] = biological target: T1, Hexokinase-4 (Rattus norvegicus, UniProt P17712); experiment: Activation of glucokinase in primary rat hepatocytes assessed as increase in D-2-deoxyglucose-6-phosphate level in presence of D-2-deoxyglucose by HILIC LC-MS method; format: cell-based
T1 sequence (P17712 whole entry): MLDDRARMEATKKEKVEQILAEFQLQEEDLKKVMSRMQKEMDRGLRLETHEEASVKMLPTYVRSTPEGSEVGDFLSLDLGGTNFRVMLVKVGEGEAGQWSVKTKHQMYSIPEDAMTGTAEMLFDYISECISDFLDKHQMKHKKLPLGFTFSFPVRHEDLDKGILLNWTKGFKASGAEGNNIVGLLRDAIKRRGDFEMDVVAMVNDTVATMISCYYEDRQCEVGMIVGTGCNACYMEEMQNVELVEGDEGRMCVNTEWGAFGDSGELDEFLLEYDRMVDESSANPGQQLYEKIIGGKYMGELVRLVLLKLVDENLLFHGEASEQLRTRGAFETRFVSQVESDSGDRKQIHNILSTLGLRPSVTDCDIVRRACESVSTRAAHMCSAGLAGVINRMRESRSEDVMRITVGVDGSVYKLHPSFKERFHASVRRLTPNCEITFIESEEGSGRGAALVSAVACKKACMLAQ
Procedure, shortened: (§1)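 GKACA cell assay in rat INS-1 Clone-13 insulinoma cells or freshly isolated primary rat hepatocytes; intracellular D-2-deoxyglucose-6-phosphate formed from exogenous D-2-deoxyglucose quantified by HILIC LC-MS; EC50 from a single titration.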

Hexokinase-4 [2] = biological target: T2, Hexokinase-4 (Homo sapiens, UniProt P35557); experiment: Activation of recombinant human glucokinase assessed as conversion of D-glucose to D-glucose-6-phosphate in presence of 10 mM glucose by G6PDH coupled spectrophotometric assay
T2 sequence (P35557 whole entry): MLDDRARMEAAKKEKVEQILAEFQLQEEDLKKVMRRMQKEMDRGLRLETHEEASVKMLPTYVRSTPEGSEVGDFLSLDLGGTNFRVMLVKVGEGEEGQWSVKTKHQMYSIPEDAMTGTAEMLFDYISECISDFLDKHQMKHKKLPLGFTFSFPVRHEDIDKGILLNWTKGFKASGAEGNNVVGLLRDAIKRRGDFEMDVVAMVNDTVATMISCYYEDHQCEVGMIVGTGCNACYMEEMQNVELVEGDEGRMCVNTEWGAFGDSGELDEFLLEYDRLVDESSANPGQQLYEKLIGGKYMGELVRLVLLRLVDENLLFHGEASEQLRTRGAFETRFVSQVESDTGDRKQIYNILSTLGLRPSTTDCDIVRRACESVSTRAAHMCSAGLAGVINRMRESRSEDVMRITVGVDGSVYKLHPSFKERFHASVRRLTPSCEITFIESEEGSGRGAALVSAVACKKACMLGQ
Procedure, shortened: (§2)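 Recombinant human GK; ATP-dependent D-glucose-6-phosphate formation from D-glucose at 2.5 or 10 mM, read by continuous glucose-6-phosphate dehydrogenase coupled spectrophotometry. Activators titrated at 1% DMSO final, DMSO as control. EC50 = concentration giving half of maximal increase in product formation; maximum activity expressed as percent velocity increase vs DMSO at saturating activator. Single titration.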

Hexokinase-4 [3] = biological target: T1, Hexokinase-4; experiment: Activation of glucokinase in rat INS-1 cells assessed as increase in D-2-deoxyglucose-6-phosphate level in presence of D-2-deoxyglucose by HILIC LC-MS method; format: cell-based; procedure, shortened: as §1
Hexokinase-4 [4] = biological target: T2, Hexokinase-4; experiment: Activation of recombinant human glucokinase assessed as conversion of D-glucose to D-glucose-6-phosphate in presence of 2.5 mM glucose by G6PDH coupled spectrophotometric assay; procedure, shortened: as §2
[5] = biological target: T3, Hexokinase-4 (Homo sapiens) (UniProt P35557); experiment: Activation of recombinant human glucokinase assessed as conversion of D-glucose to D-glucose-6-phosphate in presence of 10 mM glucose by G6PDH coupled spectrophotometric assay relative to control; procedure, shortened: as §2
T3 sequence (whole entry): T2 sequence (P35557 whole entry)

[6] = biological target: T3, Hexokinase-4 (Homo sapiens); experiment: Activation of recombinant human glucokinase assessed as conversion of D-glucose to D-glucose-6-phosphate in presence of 2.5 mM glucose by G6PDH coupled spectrophotometric assay relative to control; procedure, shortened: as §2

Compound	EC50 (Hexokinase-4 [1])	EC50 (Hexokinase-4 [2])	EC50 (Hexokinase-4 [3])	EC50 (Hexokinase-4 [4])	%max [5]	%max [6]
Cc1cnc(-c2cc3cc(Oc4ccc(S(C)(=O)=O)nc4)c(C4CCC(=O)N4C)cc3[nH]2)s1 (stereo in doubt; 2-en) [listing 1 of 2 here]	77 nM	1 nM	37 nM	5.5 nM	–	–
Cc1cnc(-c2cc3cc(Oc4ccc(S(C)(=O)=O)nc4)c(C4CCC(=O)N4C)cc3[nH]2)s1 (stereo in doubt; 2-en) [listing 2 of 2 here]	–	–	–	–	132%	482%
CN1C(=O)CCC1c1cc2[nH]c(-c3cnccn3)cc2cc1Oc1ccc(S(C)(=O)=O)nc1 (stereo in doubt; 3) [listing 1 of 2 here]	23 nM	4.2 nM	7.2 nM	4.5 nM	–	–
CN1C(=O)CCC1c1cc2[nH]c(-c3cnccn3)cc2cc1Oc1ccc(S(C)(=O)=O)nc1 (stereo in doubt; 3) [listing 2 of 2 here]	–	–	–	–	188%	713%
CN1C(=O)CCC1c1cc2[nH]c(-c3cnccn3)cc2cc1Oc1ccc(S(C)(=O)=O)nc1 (stereo in doubt; 3-en) [listing 1 of 2 here]	1510 nM	18 nM	247 nM	48 nM	–	–
CN1C(=O)CCC1c1cc2[nH]c(-c3cnccn3)cc2cc1Oc1ccc(S(C)(=O)=O)nc1 (stereo in doubt; 3-en) [listing 2 of 2 here]	–	–	–	–	155%	577%
CN1C(=O)CCC1c1cc2[nH]c(-c3ccc(C(C)(C)O)cn3)cc2cc1Oc1ccc(S(C)(=O)=O)nc1 (stereo in doubt; 4) [listing 1 of 2 here]	5.2 nM	2.1 nM	3.9 nM	4.8 nM	–	–
CN1C(=O)CCC1c1cc2[nH]c(-c3ccc(C(C)(C)O)cn3)cc2cc1Oc1ccc(S(C)(=O)=O)nc1 (stereo in doubt; 4) [listing 2 of 2 here]	–	–	–	–	173%	739%
CN1C(=O)CCC1c1cc2[nH]c(-c3ccc(C(C)(C)O)cn3)cc2cc1Oc1ccc(S(C)(=O)=O)nc1 (stereo in doubt; 4-en) [listing 1 of 2 here]	34 nM	9.8 nM	38 nM	31 nM	–	–
CN1C(=O)CCC1c1cc2[nH]c(-c3ccc(C(C)(C)O)cn3)cc2cc1Oc1ccc(S(C)(=O)=O)nc1 (stereo in doubt; 4-en) [listing 2 of 2 here]	–	–	–	–	132%	581%
CN1C(=O)CCC1c1cc2[nH]c(-c3ccc(C(F)(F)F)cn3)cc2cc1Oc1ccc(S(C)(=O)=O)nc1 (stereo in doubt; 5) [listing 1 of 2 here]	2.7 nM	< 0.85 nM	2.5 nM	2.4 nM	–	–
CN1C(=O)CCC1c1cc2[nH]c(-c3ccc(C(F)(F)F)cn3)cc2cc1Oc1ccc(S(C)(=O)=O)nc1 (stereo in doubt; 5) [listing 2 of 2 here]	–	–	–	–	174%	764%

From ChEMBL document CHEMBL4014285, “Novel, highly potent systemic glucokinase activators for the treatment of Type 2 Diabetes Mellitus” (Bioorg Med Chem Lett, 2017)
